According to ChEMBL document CHEMBL5058577, “EUbOPEN Chemogenomics Library 2 (Multiplex)” (2022):

System: U2OS
Test: Multiplex assay against U2OS
Format: toxicity, cell-based
Settings: human
In short: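 At seeding, live cells were stained with Hoechst33342, BioTracker Green Microtubule Cytoskeleton Dye, MitoTracker Red and Annexin V Alexa Fluor 680. After compound addition they were imaged on a CQ1 microscope at 37°C and 5% CO2, and CellPathfinder machine-learning gating sorted them into Hoechst high-intensity objects or normal cells, with normal cells further split into healthy, pyknosed or fragmented nuclei and pyknosed cells into mitotic or apoptotic. Tubulin, mitochondrial-mass and membrane-permeability phenotypes are given as per cents of cells with healthy nuclei.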

[1] = 12 h, 1 µM, compound concentration 1 uM, replicate 1
[2] = 12 h, 1 µM, compound concentration 1 uM, replicate 2
[3] = 12 h, 10 µM, compound concentration 10 uM, replicate 1
[4] = 12 h, 10 µM, compound concentration 10 uM, replicate 2
[5] = 24 h, 1 µM, compound concentration 1 uM, replicate 1
[6] = 24 h, 1 µM, compound concentration 1 uM, replicate 2
[7] = 24 h, 10 µM, compound concentration 10 uM, replicate 1
[8] = 24 h, 10 µM, compound concentration 10 uM, replicate 2
[9] = 48 h, 1 µM, compound concentration 1 uM, replicate 1
[10] = 48 h, 1 µM, compound concentration 1 uM, replicate 2
[11] = 48 h, 10 µM, compound concentration 10 uM, replicate 1
[12] = 48 h, 10 µM, compound concentration 10 uM, replicate 2

Which “Population Apoptotic (%)” value [1] does the source give for `CC(C)(O)C(=O)N1CCN(c2ccc(C(F)(F)F)c(C3=C(c4c[nH]c5ccccc45)C(=O)NC3=O)c2)CC1` here?
The value was 88%.

And the “Population Fragmented Nuclei (%)” value [1]?
The value was 29%.

What about the “Population Healthy Nuclei (%)” value [1] of the same compound?
The value was 63%.

And the “Population Hoechst High Intensity Objects (%)” value [1]?
Its value is 3%.

And the “Population Membrane Permeable-Phenotype (%)” value [1]?
The value was 5%.

And the “Population Mitochondria Different-Phenotype (%)” value [1]?
The value was 2%.

What about the “Population Mitotic Cells (%)” value [1] of the same compound?
The value was 11%.

And the “Population Normal (%)” value [1]?
Its value is 96%.

What about the “Population Pyknosed Nuclei (%)” value [1] of the same compound?
The value was 7%.

What about the “Population Tubulin-Different-Phenotype (%)” value [1] of the same compound?
The value was 3%.

And the “Total Cell Count” value [1]?
The value was 238.

What about the “Population Apoptotic (%)” value [2] of the same compound?
Its value is 92%.

And the “Population Fragmented Nuclei (%)” value [2]?
Its value is 14%.

And the “Population Healthy Nuclei (%)” value [2]?
Its value is 75%.

What about the “Population Hoechst High Intensity Objects (%)” value [2] of the same compound?
The value was 1%.

And the “Population Membrane Permeable-Phenotype (%)” value [2]?
Its value is 4%.

What about the “Population Mitochondria Different-Phenotype (%)” value [2] of the same compound?
The value was 4%.

What about the “Population Mitotic Cells (%)” value [2] of the same compound?
Its value is 7%.

And the “Population Normal (%)” value [2]?
The value was 98%.

What about the “Population Pyknosed Nuclei (%)” value [2] of the same compound?
Its value is 9%.

What about the “Total Cell Count” value [2] of the same compound?
Its value is 134.

And the “Population Apoptotic (%)” value [3]?
The value was 76%.

What about the “Population Fragmented Nuclei (%)” value [3] of the same compound?
Its value is 37%.

And the “Population Healthy Nuclei (%)” value [3]?
The value was 46%.

And the “Population Hoechst High Intensity Objects (%)” value [3]?
The value was 6%.

What about the “Population Membrane Permeable-Phenotype (%)” value [3] of the same compound?
Its value is 39%.

What about the “Population Mitochondria Different-Phenotype (%)” value [3] of the same compound?
Its value is 23%.

And the “Population Mitotic Cells (%)” value [3]?
The value was 24%.

And the “Population Normal (%)” value [3]?
Its value is 93%.

What about the “Population Pyknosed Nuclei (%)” value [3] of the same compound?
The value was 16%.

What about the “Population Tubulin-Different-Phenotype (%)” value [3] of the same compound?
The value was 30%.

What about the “Total Cell Count” value [3] of the same compound?
The value was 166.

And the “Population Apoptotic (%)” value [4]?
Its value is 50%.

What about the “Population Fragmented Nuclei (%)” value [4] of the same compound?
The value was 6%.

And the “Population Healthy Nuclei (%)” value [4]?
The value was 77%.

What about the “Population Hoechst High Intensity Objects (%)” value [4] of the same compound?
Its value is 1%.

What about the “Population Membrane Permeable-Phenotype (%)” value [4] of the same compound?
The value was 14%.

What about the “Population Mitochondria Different-Phenotype (%)” value [4] of the same compound?
The value was 14%.

What about the “Population Mitotic Cells (%)” value [4] of the same compound?
The value was 50%.

What about the “Population Normal (%)” value [4] of the same compound?
The value was 98%.

And the “Population Tubulin-Different-Phenotype (%)” value [4]?
Its value is 15%.

What about the “Total Cell Count” value [4] of the same compound?
Its value is 148.

What about the “Population Apoptotic (%)” value [5] of the same compound?
Its value is 89%.

What about the “Population Fragmented Nuclei (%)” value [5] of the same compound?
The value was 27%.

And the “Population Healthy Nuclei (%)” value [5]?
The value was 61%.

What about the “Population Hoechst High Intensity Objects (%)” value [5] of the same compound?
The value was 3%.

What about the “Population Membrane Permeable-Phenotype (%)” value [5] of the same compound?
The value was 7%.

And the “Population Mitochondria Different-Phenotype (%)” value [5]?
The value was 3%.

What about the “Population Mitotic Cells (%)” value [5] of the same compound?
The value was 10%.

And the “Population Normal (%)” value [5]?
Its value is 96%.

And the “Population Pyknosed Nuclei (%)” value [5]?
The value was 11%.

What about the “Population Tubulin-Different-Phenotype (%)” value [5] of the same compound?
The value was 5%.

And the “Total Cell Count” value [5]?
Its value is 263.

And the “Population Apoptotic (%)” value [6]?
The value was 82%.

What about the “Population Fragmented Nuclei (%)” value [6] of the same compound?
Its value is 22%.

And the “Population Healthy Nuclei (%)” value [6]?
The value was 67%.

And the “Population Hoechst High Intensity Objects (%)” value [6]?
Its value is 0%.

And the “Population Membrane Permeable-Phenotype (%)” value [6]?
The value was 4%.

What about the “Population Mitochondria Different-Phenotype (%)” value [6] of the same compound?
Its value is 2%.

What about the “Population Mitotic Cells (%)” value [6] of the same compound?
Its value is 17%.

What about the “Population Normal (%)” value [6] of the same compound?
The value was 100%.

What about the “Population Pyknosed Nuclei (%)” value [6] of the same compound?
The value was 9%.

What about the “Population Tubulin-Different-Phenotype (%)” value [6] of the same compound?
The value was 2%.

What about the “Total Cell Count” value [6] of the same compound?
The value was 172.

And the “Population Apoptotic (%)” value [7]?
The value was 87%.

And the “Population Fragmented Nuclei (%)” value [7]?
Its value is 48%.

And the “Population Healthy Nuclei (%)” value [7]?
Its value is 27%.

And the “Population Hoechst High Intensity Objects (%)” value [7]?
The value was 6%.

What about the “Population Membrane Permeable-Phenotype (%)” value [7] of the same compound?
The value was 11%.

What about the “Population Mitochondria Different-Phenotype (%)” value [7] of the same compound?
The value was 34%.

What about the “Population Mitotic Cells (%)” value [7] of the same compound?
Its value is 12%.

What about the “Population Normal (%)” value [7] of the same compound?
The value was 93%.

What about the “Population Pyknosed Nuclei (%)” value [7] of the same compound?
The value was 24%.

And the “Population Tubulin-Different-Phenotype (%)” value [7]?
Its value is 15%.

And the “Total Cell Count” value [7]?
Its value is 172.

And the “Population Apoptotic (%)” value [8]?
The value was 70%.

And the “Population Fragmented Nuclei (%)” value [8]?
Its value is 16%.

And the “Population Healthy Nuclei (%)” value [8]?
Its value is 53%.

What about the “Population Hoechst High Intensity Objects (%)” value [8] of the same compound?
The value was 2%.

And the “Population Membrane Permeable-Phenotype (%)” value [8]?
Its value is 15%.

What about the “Population Mitochondria Different-Phenotype (%)” value [8] of the same compound?
Its value is 24%.

What about the “Population Mitotic Cells (%)” value [8] of the same compound?
Its value is 29%.

And the “Population Normal (%)” value [8]?
The value was 97%.

What about the “Population Pyknosed Nuclei (%)” value [8] of the same compound?
The value was 29%.

What about the “Population Tubulin-Different-Phenotype (%)” value [8] of the same compound?
Its value is 11%.

What about the “Total Cell Count” value [8] of the same compound?
The value was 152.

What about the “Population Apoptotic (%)” value [9] of the same compound?
The value was 95%.

And the “Population Fragmented Nuclei (%)” value [9]?
Its value is 21%.

And the “Population Healthy Nuclei (%)” value [9]?
Its value is 65%.

And the “Population Hoechst High Intensity Objects (%)” value [9]?
Its value is 3%.

What about the “Population Membrane Permeable-Phenotype (%)” value [9] of the same compound?
The value was 6%.

And the “Population Mitochondria Different-Phenotype (%)” value [9]?
The value was 4%.

And the “Population Mitotic Cells (%)” value [9]?
The value was 4%.

What about the “Population Normal (%)” value [9] of the same compound?
The value was 96%.

And the “Population Pyknosed Nuclei (%)” value [9]?
The value was 12%.

What about the “Population Tubulin-Different-Phenotype (%)” value [9] of the same compound?
Its value is 5%.

And the “Total Cell Count” value [9]?
The value was 377.

And the “Population Apoptotic (%)” value [10]?
Its value is 85%.

And the “Population Fragmented Nuclei (%)” value [10]?
Its value is 17%.

And the “Population Healthy Nuclei (%)” value [10]?
The value was 73%.

What about the “Population Hoechst High Intensity Objects (%)” value [10] of the same compound?
Its value is 1%.

What about the “Population Membrane Permeable-Phenotype (%)” value [10] of the same compound?
The value was 7%.

And the “Population Mitochondria Different-Phenotype (%)” value [10]?
The value was 3%.

What about the “Population Mitotic Cells (%)” value [10] of the same compound?
Its value is 14%.

And the “Population Normal (%)” value [10]?
Its value is 98%.

What about the “Population Pyknosed Nuclei (%)” value [10] of the same compound?
Its value is 9%.

And the “Population Tubulin-Different-Phenotype (%)” value [10]?
Its value is 2%.

What about the “Total Cell Count” value [10] of the same compound?
The value was 233.

And the “Population Apoptotic (%)” value [11]?
The value was 95%.

And the “Population Fragmented Nuclei (%)” value [11]?
Its value is 57%.

What about the “Population Healthy Nuclei (%)” value [11] of the same compound?
Its value is 11%.

And the “Population Hoechst High Intensity Objects (%)” value [11]?
The value was 14%.

What about the “Population Membrane Permeable-Phenotype (%)” value [11] of the same compound?
The value was 27%.

What about the “Population Mitochondria Different-Phenotype (%)” value [11] of the same compound?
The value was 16%.

What about the “Population Mitotic Cells (%)” value [11] of the same compound?
Its value is 4%.

And the “Population Normal (%)” value [11]?
Its value is 85%.

And the “Population Pyknosed Nuclei (%)” value [11]?
The value was 30%.

What about the “Population Tubulin-Different-Phenotype (%)” value [11] of the same compound?
Its value is 11%.

What about the “Total Cell Count” value [11] of the same compound?
The value was 177.

What about the “Population Apoptotic (%)” value [12] of the same compound?
The value was 96%.

What about the “Population Fragmented Nuclei (%)” value [12] of the same compound?
The value was 31%.

What about the “Population Healthy Nuclei (%)” value [12] of the same compound?
Its value is 27%.

What about the “Population Hoechst High Intensity Objects (%)” value [12] of the same compound?
Its value is 7%.

And the “Population Membrane Permeable-Phenotype (%)” value [12]?
Its value is 17%.

What about the “Population Mitochondria Different-Phenotype (%)” value [12] of the same compound?
The value was 14%.

What about the “Population Mitotic Cells (%)” value [12] of the same compound?
Its value is 3%.

What about the “Population Normal (%)” value [12] of the same compound?
The value was 92%.

What about the “Population Pyknosed Nuclei (%)” value [12] of the same compound?
The value was 41%.

What about the “Population Tubulin-Different-Phenotype (%)” value [12] of the same compound?
Its value is 17%.

What about the “Total Cell Count” value [12] of the same compound?
Its value is 163.
